JMJD2C inh – blocks human GASC-1 demethylase activity; Q9H3R0; GST-JMJD2C(1-420) H3K9me3 demethylation, DELFIA europium; inhibition, % at 2.35 µM; actives 0.069% (n = 330,000); AID 2099;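 active means more than half of a compound's replicate wells show inhibition beyond 50%, single wells judged on their own value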;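 further: signal counts dimethyl H3K9 product captured on neutravidin plate; 0% = median of DMSO wells and 100% = 0.3 times that DMSO median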
p-CIP stab down – lowers stability of the mouse p/CIP coactivator protein; F442A p/CIP-EGFP cells, EGFP fluorescence, 16 h; decrease of EGFP signal, % at 10 µM; actives 0.01% (n = 290,000); AID 1984;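 active means EGFP signal decrease of at least 30% at 10 µM or well 3 SD below plate mean, unless failing retest; inactive means the rest, including hits failing retest or dose response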
VLA-4 inh – inhibition in a human VLA-4 binding assay; inhibition, % (about 7 µM as worked out from the volumes in the protocol); actives 0.2% (n = 330,000); P13612; VLA-4 expressing cells, ligand binding flow cytometry; AID 2557; in the data active means inhibition above about 50%
Target sequence (P13612 whole entry, looked up): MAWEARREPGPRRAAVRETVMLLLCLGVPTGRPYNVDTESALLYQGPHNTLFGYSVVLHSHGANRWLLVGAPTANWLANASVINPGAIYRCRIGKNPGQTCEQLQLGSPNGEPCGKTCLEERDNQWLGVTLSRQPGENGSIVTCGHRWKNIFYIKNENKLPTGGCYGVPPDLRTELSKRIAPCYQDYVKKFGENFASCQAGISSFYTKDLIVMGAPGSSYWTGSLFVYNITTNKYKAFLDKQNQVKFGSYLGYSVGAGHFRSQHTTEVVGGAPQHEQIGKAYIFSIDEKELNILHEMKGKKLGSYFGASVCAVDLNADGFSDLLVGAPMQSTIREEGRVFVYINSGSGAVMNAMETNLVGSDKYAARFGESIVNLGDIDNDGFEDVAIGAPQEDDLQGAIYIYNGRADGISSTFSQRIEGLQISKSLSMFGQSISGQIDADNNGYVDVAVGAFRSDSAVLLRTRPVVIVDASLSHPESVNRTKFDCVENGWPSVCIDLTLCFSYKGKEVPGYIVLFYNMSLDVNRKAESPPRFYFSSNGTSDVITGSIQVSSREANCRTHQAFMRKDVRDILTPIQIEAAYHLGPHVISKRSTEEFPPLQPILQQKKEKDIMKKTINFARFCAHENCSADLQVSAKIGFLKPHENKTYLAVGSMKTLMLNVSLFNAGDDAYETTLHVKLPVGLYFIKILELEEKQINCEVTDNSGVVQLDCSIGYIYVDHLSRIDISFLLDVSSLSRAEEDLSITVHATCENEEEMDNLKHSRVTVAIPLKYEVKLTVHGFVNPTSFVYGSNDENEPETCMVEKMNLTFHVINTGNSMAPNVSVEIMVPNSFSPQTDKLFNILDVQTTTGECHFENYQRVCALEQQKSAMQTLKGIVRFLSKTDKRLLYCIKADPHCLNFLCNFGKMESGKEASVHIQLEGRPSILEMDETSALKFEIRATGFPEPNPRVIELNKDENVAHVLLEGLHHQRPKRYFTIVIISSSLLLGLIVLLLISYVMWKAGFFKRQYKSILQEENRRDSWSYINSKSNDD
Arrestin-AP2 inh – blocks beta-arrestin peptide binding to AP2 adaptin; inhibition, % at 10 µM; FITC-arrestin peptide / GST-AP2 beads, flow cytometry; AP2 beta2 appendage carries R879A mutation; actives 0.31% (n = 340,000); AID 504490;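 active means inhibition above a set limit, near 3 SD of compounds lacking own fluorescence, cut at about 54% in these data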;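 further: plate controls were DMSO wells for no effect and 5 µM unlabelled arrestin peptide for full effect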
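System: GST-AP2 R879A bound to glutathione beads, E. coli-expressed. Also added: 50 nM FITC-arrestin peptide. Schedule: compound with beads 12 min RT, then probe 1 h RT. Signal: bead flow cytometry, FITC channel. Read-out basis: percent response.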
Arr AP2 CP1 – human beta-arrestin and AP2 interaction inhibition, cherry pick. shares compounds with Arrestin-AP2 inh. GST-AP2 beads, FITC arrestin peptide binding, flow cytometry; GST-fused beta2-adaptin appendage, R879A mutant. inhibition, % at 10 µM. actives 2% (n = 1,300). AID 504908;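 active means inhibition above a set limit, roughly 3 SD of non-fluorescent compound noise, cut at about 38% in these data; inactive means inhibition at or below that limit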;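 further: loss of bead fluorescence from 50 nM FITC arrestin peptide bound to appendage; 0% = negative control wells and 100% = excess unlabelled arrestin peptide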
GST GSH counter – GST-GSH bead binding interference, counter-screen. shares compounds with Arrestin-AP2 inh. GST-fluorescein binding to GSH beads, fluorescence. inhibition, % at 10 µM. actives 2% (n = 1,300). AID 588338;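 active means inhibition above 50%, about 3 SD of the inhibition seen with non-fluorescent compounds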;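 further: fluorescein maleimide labelled GST captured on 4 micron glutathione beads; higher means more loss of bead fluorescence from quenching or blocked binding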
Active calls of the source: *; · = no result shown. This is a sample that favours compounds with a hit; in the whole collection about 0.57% have one here.

SMILES	JMJD2C inh	p-CIP stab down	VLA-4 inh	Arrestin-AP2 inh	Arr AP2 CP1	GST GSH counter
O=C1N/C(=C/c2cccn2-c2ccccc2)C(=O)N1Cc1ccc(F)cc1	1	1	9	1	·	·
Cn1c(=O)c2cc(S(=O)(=O)N3CCN(c4cccc(C(F)(F)F)c4)CC3)ccc2n(C)c1=O	-4	3	-6	6	·	·
COCC(C)n1c(SCC(=O)NC(=O)Nc2ccc3c(c2)OCCO3)nc2ccccc2c1=O (stereo not drawn)	-6	5	11	56*	8	-11
CN(C)c1ccc(S(=O)(=O)N2CCCCC2)cc1NC(=O)CN1C(=O)NC2(CCCC2)C1=O	3	·	-5	54*	1	-9
Cc1cc(Nc2ccc(Cl)cc2)nc(-c2ccccc2O)n1	2	0	1	17	·	·
COc1cc(NC(=O)C(C)Oc2ccccc2)c(C(=O)O)cc1OC (stereo not drawn)	-2	9	-4	-1	-6	-5
COc1ccc(C(=O)Nc2cc3c(cc2N2CCOCC2)n(C)c(=O)n3C)cc1OC	-9	-15	-1	2	-20	-13
Cc1ccc(C(=O)N/C(=C\c2ccco2)C(=O)NCCN2CCOCC2)cc1C	32	-11	0	56*	-5	1
CCOc1ccc(-c2nc(CSCC(=O)NC3CC3)c(C)o2)cc1	-33	-6	5	-2	·	·
CC(=O)c1cccc(CN2CCN(CC=C(C)C)C(CCO)C2)c1 (stereo not drawn)	-11	0	·	5	·	·
Nc1nn(-c2ccccc2)c(N)c1N=Nc1ccccc1F	-1	-7	-4	56*	-4	-9
O=S(=O)(NCC1CCCN(Cc2ccccc2)C1)c1cccc2cccnc12 (stereo not drawn)	5	32	5	-8	·	·
COC(=O)C1=CO[C@@H](O)C2C(CO)=CCC12 (stereo partly drawn)	0	·	0	18	·	·
CCC(=O)Nc1ccc(-c2ccc(N3CCN(C)CC3)nn2)cc1	0	-13	-9	55*	-3	-4
Clc1ccccc1C1SCC2Nc3ccccc3CN21 (stereo not drawn)	-3	-2	0	-42	·	·
CC1(NC(=O)CN2CCN(c3cnn(-c4ccccc4)c(=O)c3Cl)CC2)CCS(=O)(=O)C1 (stereo not drawn)	1	·	-11	12	·	·
CC(C)(C)c1ccc(S(=O)(=O)NCc2ccccn2)cc1	7	-3	12	14	·	·
O=C(NC1CCCCC1)C(c1cccs1)N(C(=O)c1ccccn1)c1ccccc1 (stereo not drawn)	-2	5	0	-7	·	·
Nc1cccc(-c2cn3cccnc3n2)c1	9	4	9	12	·	·
O=C1N/C(=C/c2cccn2-c2ccc(F)cc2)C(=O)N1Cc1ccccc1F	-7	-5	11	105*	8	2
COc1ccc(CC2(CO)CCN(Cc3ccc(NC(C)=O)cc3)CC2)cc1	-5	-9	3	56*	6	0
NC(=O)SCC(=O)Nc1ccc(Cl)cc1	-12	1	5	18	·	·
O=[N+]([O-])c1cc(S(=O)(=O)N2CCCC2)ccc1N/N=C/c1cccnc1	5	-8	9	70*	17	28
O=C(NCCc1ccccc1)C1CCC(=O)N(Cc2cccc(C(F)(F)F)c2)C1 (stereo not drawn)	3	-11	-11	1	-5	1
COc1ccc(-c2cc(C(F)F)n3ncc(C(=O)Nc4cc(C)on4)c3n2)cc1	-6	-6	-7	104*	-6	22
SMILES	JMJD2C inh	p-CIP stab down	VLA-4 inh	Arrestin-AP2 inh	Arr AP2 CP1	GST GSH counter
CCCc1cc(=O)[nH]c(SCC(=O)c2c(C)[nH]c3ccccc23)n1	-3	-9	3	1	·	·
COc1ccc(/C=C(\NC(=O)c2ccc(C)cc2)C(=O)NCCCn2ccnc2)cc1	-8	-2	7	-3	·	·
Cc1cc(Br)cn2cc(C(=O)O)nc12	-6	11	2	39	·	·
c1ccc(OCc2nnnn2-c2ccccc2)cc1	6	-6	-41	3	·	·
CCOC(=O)Cn1c(=O)oc2cc(S(=O)(=O)Nc3cc(OCC)ccc3OCC)ccc21	·	3	-18	57*	2	-7
COc1ccc(NC(=O)CCCn2c(=O)[nH]c3ccccc3c2=O)cc1	-3	-2	28	9	-14	-6
CC(C)Oc1ccc(CCNC(=O)C2CCC(=O)N(Cc3cccc(F)c3)C2)cc1 (stereo not drawn)	5	-8	6	-5	11	-1
CN1c2ccccc2N(C)C1(C)c1ccccc1	-4	-6	-47	67*	62*	26
Cc1cc(C(=O)Nn2cnc3ccccc3c2=O)ccc1[N+](=O)[O-]	-7	18	-6	54*	2	3
O=C(/C=C/c1ccc(F)cc1)OCC(=O)c1ccc[nH]1	·	·	-16	27	·	·
CCNC(=S)N/N=C/c1sc(N2CCCCC2)nc1-c1cccs1	3	-38	0	106*	0	-3
O=C(CN1C(=O)COc2ccccc21)NCCN1CCCC1	9	-1	10	9	·	·
O=C(Nc1ccc(Cl)cc1)Nc1cccc(C(=O)O)c1	19	2	16	-10	·	·
CCOC(=O)C1=C(COC(=O)COc2cccc(C)c2C)NC(=O)NC1C (stereo not drawn)	-4	·	4	-11	0	3
Cc1ccc(C(=O)OCC(=O)Nc2ccccc2Cl)c(O)c1	6	0	20	40	·	·
Cc1c(C(=O)NC(C)c2ccccn2)oc2c(Cl)cccc12 (stereo not drawn)	·	·	·	74*	-11	-10
O=C(NNC1=NS(=O)(=O)c2ccccc21)c1ccc([N+](=O)[O-])cc1	5	-20	8	18	·	·
O=C(CNS(=O)(=O)c1ccccc1)OCC(=O)c1c[nH]c2ccccc12	·	·	-114	76*	9	-6
Cc1ccc(-c2nnc(SCC(=O)N/N=C/c3ccccc3C(=O)O)n2C2CCCCC2)cc1	-2	-4	15	68*	4	-5
O=C(O)CCC(=O)NNC(=O)c1cccc(Br)c1	7	10	20	58*	0	-5
Cc1sc(NC(=O)CSc2nnnn2C2CCCC2)c(C#N)c1C	-8	4	-6	8	·	·
C=CCN1C(=O)c2ccc(C(=O)N3CCN(S(=O)(=O)c4cc(C)ccc4C)CC3)cc2C1=O	-6	·	4	7	·	·
COc1cc(OC)nc(NC(=O)C(C)C)n1	-15	-6	15	-4	·	·
CC(=O)Nc1ccc(S(=O)(=O)NNC(=O)CCC(=O)Nc2cc(C)ccc2C)cc1	13	-3	-4	-2	·	·
COc1cccc(-n2c(-c3ccco3)nc3nc4ccccc4nc32)c1	4	-23	0	75*	65*	174*
CCN(C(=O)CSc1nc2ccccc2o1)C1CCS(=O)(=O)C1 (stereo not drawn)	-11	·	27	-10	·	·
